We go through 3 compounds from publication PMC5079036 (Journal of the American Heart Association: Cardiovascular …, 2016).

One data set has as its system humans. To be noted: TRPV1 antagonist; cited from earlier work.
Data set [1] deals with primary neonatal cardiomyocytes (PNCMs). Nature of the data set: Live cell imaging of mitochondrial membrane potential under normoxia. The class given is cell-based, rat. The procedure, abridged: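 Neonatal rat cardiomyocytes (pups 1–3 days old) were plated on glass coverslips at 150 000 cells per dish. Cells were loaded with TMRE 150 nmol/L for 30 min at 37°C, then washed. Imaging was single-cell in a chamber at 37°C, 5% pco₂ and 21% po₂. Inhibitor (1 μmol/L) was added 10 min before the TRPV1 agonist (1 μmol/L). Images were taken every 5 min over 30 min and normalized to baseline (=1). n=3 biological replicates.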

The test system of a further data set is isolated rat hearts. In words: Isolated heart model of ischemia–reperfusion injury. The conditions noted are these: capsaicin 0.1 μmol/L, unpaced hearts, vs vehicle DMSO; n=4.
In a further data set the test system is Male Sprague‐Dawley rats. In words: In vivo myocardial infarction rodent model. More on the design: species or system rat.

Each structure is given as a SMILES string.

As for `CC(=O)Nc1nc2c(Oc3cc(-c4ccc(C(F)(F)F)cc4)ncn3)cccc2s1` [AMG517], the “Body temperature effect in humans” value in the data set on humans is on record as “caused sudden hyperthermia in humans that persisted for days”.

For `COc1cc(CNC(=O)CCCC/C=C/C(C)C)ccc1O` [CAP, capsaicin], the “Mitochondrial membrane potential (TMRE fluorescence)” value in data set [1] (capsaicin 0.1–10 μmol/L, 30 min, normoxia, 3 biological replicates) is “decreased mitochondrial membrane potential”. The “Heart rate during first 15 minutes of infusion” value in the data set with isolated rat hearts is “increased heart rate during the first 15 minutes of infusion”. Besides, in the data set on Male Sprague‐Dawley rats (CAP 0.1-3.0 mg/kg iv, n=6 per group), the “Change in heart rate after CAP administration” value is reported as “increased heart rate when given intravenously”. The “infarct size reduction compared with control” value in the data set with Male Sprague‐Dawley rats (given 5 minutes before reperfusion (CAP 0.3, CsA 2.5, V1‐cal 1 mg/kg iv)) is on record as 27%.

As to `Oc1cc2c(cc1O)CN(C(=S)NCCc1ccc(Cl)cc1)CCC2` [CPZ, capsazepine], in data set [1] (CPZ 1 μmol/L or CsA 1 μmol/L 10 minutes prior to CAP 1 μmol/L, n=3), the “Effect on capsaicin-induced change in mitochondrial membrane potential (TMRE)” value is on record as “blocked”. Moreover, the “Effect on heart rate change afforded by capsaicin” value in the data set on Male Sprague‐Dawley rats (CPZ 3 mg/kg or CsA 2.5 mg/kg before capsaicin 0.3 mg/kg) is recorded as “reduced the change in heart rate”.
